TLR4 MyD88 comp: blocks binding of human TLR4 to MyD88; inhibition, % at 8.4 µM; O00206+Q99836; actives 0.18% (n = 200,000); HeLa CL3-4 TLR4/MyD88 BLA complementation, FRET ratio; in the data active means inhibition above about 25%;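 further: 0% = vehicle and 100% = reference inhibitor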
MC4R antagonist: blocks human MC4R cAMP signaling; P32245; MC4R-expressing cells, MTII-stimulated cAMP, LANCE TR-FRET; inhibition, % at 6.5 µM; actives 0.48% (n = 360,000); AID 540295;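 active means inhibition above its plate's cutoff, the mean of tested wells on that plate plus 3 SD, cut at about 29% in these data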;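 further: 0% = Melanotan II alone and 100% = Melanotan II plus saturating MCL0020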
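System – human MC4R-expressing U2OS cells · Also added – Melanotan II · Dosing – one concentration, 6.5 µM nominal · Timing – 30-min compound, 1-h challenge, 1-h detection, room temperature · Measured by – Eu-cAMP/anti-cAMP TR-FRET, emission 671 nm · Replicates – singlicate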
NOD2-RIPK2 inh: NOD2-RIPK2 protein interaction inhibition; O43353; CHO BLA complementation NOD2-RIPK2, CCF4 ratio; inhibition, % at 4.98 µM; actives 0.38% (n = 360,000); in the data active means inhibition above about 21%;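 further: 0% = vehicle only and 100% = reference blocker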
MC4R ag barr: agonists of human melanocortin 4 receptor (MC4R) beta-arrestin; actives 0.98% (n = 360,000); AID 540308; U2OS MC4R beta-arrestin complementation, luminescence; percent of melanotan II response, DMSO zero; activation, % at 8.9 µM;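 active means activation above a per-plate cutoff, the mean activation of sample wells on that plate plus 3 SD, cut at about 8% in these data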
NTR1 ag: activates human neurotensin receptor 1 | NTR1-U2OS beta-arrestin-GFP spot imaging, agonist mode | activation, % at 20 µM | actives 0.17% (n = 330,000) | AID 493036;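 active means activation at or above 40% of the spot to cytoplasm intensity ratio, with at least 20 cells analyzed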;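 further: 0% = DMSO without peptide and 100% = 100 nM NTR1 peptide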
TLR9-MyD88 inh: inhibitors of human TLR9-MyD88 binding; CHO BLA complementation TLR9-MyD88, CCF4 FRET ratio; inhibition, % at 4.98 µM; actives 0.21% (n = 340,000);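 active means inhibition above the mean over all tested compounds plus 3 SD, cut at about 21% in these data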;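 further: 0% = DMSO only wells and 100% = clavulanate BLA inhibitor control wells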
MC4R barr ag: human MC4R beta-arrestin agonism confirmation; shares compounds with MC4R ag barr; U2OS MC4R beta-arrestin recruitment, luminescence; scaled DMSO 0%, Melanotan II 100%; activation, % at 8.9 µM; actives 31% (n = 2,400);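 active means mean activation across replicates above the hit cutoff set in the earlier primary screen, cut at about 8% in these data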
MOR-DOR barr ag: OPRM1-OPRD1 heterodimer agonism counter-screen. AID 602194. U2OS PathHunter beta-arrestin, beta-gal luminescence; percent of deltorphin B response, DMSO zero. activation, % at 9.2 µM. shares compounds with MC4R ag barr. actives 5.8% (n = 2,400);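 active means mean activation across replicates exceeds the hit threshold derived in the earlier primary screen, cut at about 18% in these data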;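 further: 100% = deltorphin B at 0.9 µM final and 0% = DMSO alone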
An asterisk follows results filed as active; · = no result given. Rows were chosen to be rich in hits. Some 1.9% of all compounds tested hit in one or more screens of this group.

SMILES	TLR4 MyD88 comp	MC4R antagonist	NOD2-RIPK2 inh	MC4R ag barr	NTR1 ag	TLR9-MyD88 inh	MC4R barr ag	MOR-DOR barr ag
COc1ccc(C)cc1NC(=O)c1ccc2c(c1)OCO2	-13	-4	-1	-1	2	-2	·	·
COc1cccc(NC(=O)COC(=O)CCCC2=NS(=O)(=O)c3ccccc3N2)c1	·	0	-1	0	0	10	·	·
CC(=O)c1cccc(NC(=O)c2noc3c2CCc2ccccc2-3)c1	1	10	-12	16*	7	2	9.7*	3
COC(=O)c1cc(OC)c(OC)cc1NC(=O)Nc1cccc(C(C)=O)c1	0	15	6	-1	2	12	·	·
Cc1ccc(S(=O)(=O)N2CCCC2)cc1C(=O)N1CCC(C)CC1	·	15	-1	-2	0	3	·	·
COc1ccc(C(=O)OCC(=O)NCC2CCCO2)c(F)c1 (stereo not drawn)	·	1	-2	-2	4	2	·	·
O=C1CC(SC(=Nc2ccccc2)Nc2ccccc2)C(=O)N1c1ccc(Cl)c(Cl)c1 (stereo not drawn)	1	5	-14	9.7*	22	-8	4	5
N#C/C(=C/c1ccc(-c2ccc([N+](=O)[O-])cc2)o1)C(=O)Nc1nc(-c2cccs2)cs1	·	7	-4	-1	·	-10	·	·
O=C(O)CCSSCCC(=O)O	·	6	2	-3	0	5	·	·
OCCN(CCO)c1ccc(C(c2ccccc2Cl)c2ccc(N(CCO)CCO)cc2Cl)c(Cl)c1	0	9	5	14*	34	-1	9.6*	3
Cc1ccc(N2C(=O)Nc3ccccc3C2(O)C(=O)N2CCN(c3ccccn3)CC2)cc1C (stereo not drawn)	6	18	-13	0	5	0	·	·
O=C(CCCN1C(=O)/C(=C\c2cccs2)SC1=S)Nc1ccc(O)cc1	·	26	-1	10*	0	3	16*	2
CCOC(=O)Cn1nc(-c2ccc(F)cc2)oc1=O	-7	8	9	1	1	-4	·	·
N#Cc1cc(-c2ccc(Cl)cc2)cnc1Sc1ccc(F)cc1	1	1	-15	18*	6	-8	5	5
O=C(Nc1ccc(-c2nc3c(ccc4ccccc43)o2)cc1)c1ccco1	2	3	-39	15*	4	2	4	6
O=C(O)c1ccc(N2C(=O)CC(SC(=NCc3ccc4c(c3)OCO4)Nc3ccccc3)C2=O)cc1 (stereo not drawn)	·	-12	-5	0	1	-4	·	·
CC(=O)O[C@H]1[C@@H](O)[C@H](O)[C@H](Oc2c(O)c(C)c3c4c2[C@@H](C)CC[C@@H]4[C@@H](C)C[C@H]3C=C(C)C)O[C@H]1C	·	11	-10	1	26	1	·	·
Cc1nc(NC(=O)c2ccco2)sc1-c1csc(Nc2ccc(Cl)cc2)n1	3	21	-2	10*	0	2	9.1*	5
O=C(Nc1cc(N2CCOCC2)ncn1)Nc1cccc2ccccc12	0	12	1	22*	0	1	7	5
N#Cc1cc(-c2ccccc2)cnc1Sc1ccc(Cl)cc1	6	3	1	-1	3	2	·	·
COC(=O)C[C@H]1C=C[C@H](NC(=O)C2CCOCC2)[C@@H](CO)O1	·	·	-10	·	·	·	·	·
O=C(CCCN1C(=O)/C(=C/c2cccs2)SC1=S)NNC(=O)c1ccccc1O	-2	-3	0	18*	3	3	2	4
O=C1CC(SC(=NCc2ccc3c(c2)OCO3)Nc2ccccc2)C(=O)N1c1ccccc1 (stereo not drawn)	-2	5	-6	21*	2	-6	1	9
CCC/C=N/NC(=O)c1cccc(Br)c1	-7	-3	1	-2	2	7	·	·
O=c1cc(-c2ccccc2)oc2ccc3ccccc3c12	·	3	3	10.0*	·	7	9.5*	4
SMILES	TLR4 MyD88 comp	MC4R antagonist	NOD2-RIPK2 inh	MC4R ag barr	NTR1 ag	TLR9-MyD88 inh	MC4R barr ag	MOR-DOR barr ag
COc1ccc(C)cc1NC(=O)COC(=O)c1ccc2c(c1)OCO2	·	3	-12	13*	4	-4	-4	3
COc1ccc(NC(=O)COC(=O)c2ccc3c(c2)OCO3)c(OC)c1	·	14	-10	14*	1	-4	-2	4
COc1cc2c(cc1NC(=O)c1cccc([N+](=O)[O-])c1)oc1ccccc12	1	-23	-3	22*	6	-17	31*	47*
CCCCCc1ccc(OCCC[n+]2ccccc2)c(CCCCC)c1	·	18	6	15*	13	-6	4	8
COC(=O)c1cc(OC)c(OC)cc1NC(=O)Nc1ccc(OC)cc1	-3	9	-13	14*	0	5	-1	2
CCOC(=O)C1=CCN(S(=O)(=O)c2ccc(F)cc2)C1c1ccc(Cl)c(Cl)c1 (stereo not drawn)	·	·	-8	·	·	·	·	·
COc1ccc(C)cc1NC(=O)COC(=O)c1ccc2c(c1)OCCO2	·	1	-1	10*	1	-6	-2	17
C=CCNC(=O)CC1Nc2c3ccccc3nc(=S)n2C1=O (stereo not drawn)	-3	13	1	-4	0	-13	·	·
Cc1ccc(S(=O)(=O)NCCNc2ccc(Br)c(C)c2)cc1	·	2	9	18*	-2	13	4	7
COc1cccc(OC)c1NC(=O)CN(C)S(=O)(=O)c1ccc2c(c1)OCCO2	·	-6	-8	-2	-1	-3	·	·
CCCC(=O)Nc1nnc(S(=O)(=O)N(CC(C)C)c2ccccc2)s1	·	2	1	-1	0	4	·	·
CCc1cc2cccc(C)c2nc1SCC(=O)NC1CCCC1	·	6	-6	-1	-1	-12	·	·
CCOC(=O)c1cc(-c2csc(Nc3ccccc3Cl)n2)on1	·	28	11	0	3	-2	·	·
COc1ccc(NC(=O)COC(=O)c2ccc3c(c2)OCCO3)cc1OC	·	14	1	17*	3	2	9.0*	3
COc1ccc(C(C)=O)cc1COC(=O)c1ccc2c(c1)OCCO2	·	0	5	9.8*	1	-6	4	2
Cc1c(CN(C)C)c2c(n1Cc1ccccc1)C(=O)c1ccccc1-2	3	-11	-9	-1	4	-3	·	·
CCc1cc2cc(C)ccc2nc1SCC(=O)NC1CCCC1	·	5	3	11*	7	-12	-1	8
N#C/C(=C\c1ccc(-c2ccc(F)cc2)o1)C(=O)Nc1nc(-c2cccs2)cs1	-4	12	-6	39*	11	-1	19*	1
